Results: ChEMBL document CHEMBL1806356, “Synthesis, characterization and antimicrobial studies of some new pyrazole incorporated imidazole derivatives” (Eur J Med Chem, 2011)

Experiments:
[1] = tested on: Escherichia coli; assay: Antibacterial activity against Escherichia coli ATCC 25922 assessed as zone of inhibition at 1000 ug/ml after 24 hrs by agar diffusion method; format: functional; details: ATCC 25922, 24 h, read-out: IZ
How it was run: (§1)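 Well diffusion on Mueller-Hinton agar seeded with 24 h old bacterial cultures. Test compounds were dissolved in DMSO at 1 and 0.5 mg/mL and added to labeled wells. Plates were incubated 24 h at 37 °C. The inhibition zone around each well was measured in mm. Triplicate experiments, standard deviation calculated.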

[2] = tested on: Escherichia coli; assay: Antibacterial activity against Escherichia coli ATCC 25922 assessed as zone of inhibition at 500 ug/ml after 24 hrs by agar diffusion method; format: functional; details: ATCC 25922, 24 h, read-out: IZ; how it was run: as §1
[3] = tested on: Staphylococcus aureus; assay: Antibacterial activity against Staphylococcus aureus assessed as zone of inhibition at 1000 ug/ml after 24 hrs by agar diffusion method; format: functional; details: read-out: IZ; how it was run: as §1
[4] = tested on: Staphylococcus aureus; assay: Antibacterial activity against Staphylococcus aureus assessed as zone of inhibition at 500 ug/ml after 24 hrs by agar diffusion method; format: functional; details: read-out: IZ; how it was run: as §1
[5] = tested on: Bacillus subtilis; assay: Antibacterial activity against Bacillus subtilis assessed as zone of inhibition at 1000 ug/ml after 24 hrs by agar diffusion method; format: functional; details: read-out: IZ; how it was run: as §1
[6] = tested on: Bacillus subtilis; assay: Antibacterial activity against Bacillus subtilis assessed as zone of inhibition at 500 ug/ml after 24 hrs by agar diffusion method; format: functional; details: read-out: IZ; how it was run: as §1
[7] = tested on: Salmonella typhimurium; assay: Antibacterial activity against Salmonella Typhimurium assessed as zone of inhibition at 1000 ug/ml after 24 hrs by agar diffusion method; format: functional, Salmonella enterica subsp. enterica serovar Typhimurium; details: Salmonella enterica, read-out: IZ; how it was run: as §1
[8] = tested on: Salmonella typhimurium; assay: Antibacterial activity against Salmonella Typhimurium assessed as zone of inhibition at 500 ug/ml after 24 hrs by agar diffusion method; format: functional, Salmonella enterica subsp. enterica serovar Typhimurium; details: Salmonella enterica, read-out: IZ; how it was run: as §1
[9] = tested on: Clostridium perfringens; assay: Antibacterial activity against Clostridium perfringens assessed as zone of inhibition at 1000 ug/ml after 24 hrs by agar diffusion method; format: functional; details: read-out: IZ
How it was run: (§2)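 Well diffusion on Mueller-Hinton agar seeded with 24 h old cultures. Compounds dissolved in DMSO at 1 and 0.5 mg/mL and added to wells punched with a sterile cork borer, with a DMSO-only control. Plates incubated 24 h at 37 °C. Read-out was the inhibition zone in mm, run in triplicate, standard deviation calculated.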

[10] = tested on: Clostridium perfringens; assay: Antibacterial activity against Clostridium perfringens assessed as zone of inhibition at 500 ug/ml after 24 hrs by agar diffusion method; format: functional; details: read-out: IZ; how it was run: as §2
[11] = tested on: Pseudomonas aeruginosa; assay: Antibacterial activity against Pseudomonas aeruginosa ATCC 27853 assessed as zone of inhibition at 1000 ug/ml after 24 hrs by agar diffusion method; format: functional; details: ATCC 27853, 24 h, read-out: IZ; how it was run: as §1
[12] = tested on: Pseudomonas aeruginosa; assay: Antibacterial activity against Pseudomonas aeruginosa ATCC 27853 assessed as zone of inhibition at 500 ug/ml after 24 hrs by agar diffusion method; format: functional; details: ATCC 27853, 24 h, read-out: IZ; how it was run: as §1
[13] = tested on: Candida albicans; assay: Antifungal activity against Candida albicans at 1000 ug/ml after 72 hrs by agar diffusion method by agar diffusion method; format: functional; details: read-out: DIZ
How it was run: (§3)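 Fungal spores were suspended in normal saline (one loopful in 3 mL) and lawned on agar plates. Wells were punched with a sterile cork borer and loaded with test compound in DMSO at the different concentrations. A DMSO solvent control was included. Petri dishes were prepared in triplicate and held at 25 °C for 72 h.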

[14] = tested on: Candida albicans; assay: Antifungal activity against Candida albicans at 500 ug/ml after 72 hrs by agar diffusion method; format: functional; details: read-out: DIZ; how it was run: as §3
[15] = tested on: Nannizzia gypsea; assay: Antifungal activity against Microsporum gypseum at 1000 ug/ml after 72 hrs by agar diffusion method; format: functional; details: read-out: DIZ; how it was run: as §3
[16] = tested on: Nannizzia gypsea; assay: Antifungal activity against Microsporum gypseum at 500 ug/ml after 72 hrs by agar diffusion method; format: functional; details: read-out: DIZ; how it was run: as §3
[17] = tested on: Aspergillus flavus; assay: Antifungal activity against Aspergillus flavus at 1000 ug/ml after 72 hrs by agar diffusion method; format: functional; details: read-out: DIZ; how it was run: as §3
[18] = tested on: Aspergillus flavus; assay: Antifungal activity against Aspergillus flavus at 500 ug/ml after 72 hrs by agar diffusion method; format: functional; details: read-out: DIZ; how it was run: as §3
[19] = tested on: Aspergillus niger; assay: Antifungal activity against Aspergillus niger at 1000 ug/ml after 72 hrs by agar diffusion method; format: functional; details: read-out: DIZ; how it was run: as §3
[20] = tested on: Aspergillus niger; assay: Antifungal activity against Aspergillus niger at 500 ug/ml after 72 hrs by agar diffusion method; format: functional; details: read-out: DIZ; how it was run: as §3
[21] = tested on: Trichophyton rubrum; assay: Antifungal activity against Trichophyton rubrum at 1000 ug/ml after 72 hrs by agar diffusion method; format: functional; details: read-out: DIZ; how it was run: as §3
[22] = tested on: Trichophyton rubrum; assay: Antifungal activity against Trichophyton rubrum at 500 ug/ml after 72 hrs by agar diffusion method; format: functional; details: read-out: DIZ; how it was run: as §3

SMILES	zone of inhibition at 1000 µg/mL [1] [mm]	zone of inhibition at 500 µg/mL [2] [mm]	zone of inhibition at 1000 µg/mL [3] [mm]	zone of inhibition at 500 µg/mL [4] [mm]	zone of inhibition at 1000 µg/mL [5] [mm]	zone of inhibition at 500 µg/mL [6] [mm]	zone of inhibition at 1000 µg/mL [7] [mm]	zone of inhibition at 500 µg/mL [8] [mm]	zone of inhibition at 1000 µg/mL [9] [mm]	zone of inhibition at 500 µg/mL [10] [mm]	zone of inhibition at 1000 µg/mL [11] [mm]	zone of inhibition at 500 µg/mL [12] [mm]	zone of inhibition at 1000 µg/mL [13] [mm]	zone of inhibition at 500 µg/mL [14] [mm]	zone of inhibition at 1000 µg/mL [15] [mm]	zone of inhibition at 500 µg/mL [16] [mm]	zone of inhibition at 1000 µg/mL [17] [mm]	zone of inhibition at 500 µg/mL [18] [mm]	zone of inhibition at 1000 µg/mL [19] [mm]	zone of inhibition at 500 µg/mL [20] [mm]	further results
COC(=O)/C=C1/C(=O)NC(=S)N1/N=C/c1c[nH]nc1-c1ccc(Cl)cc1Cl	8	7	6	5	8	7	4	3	7	6	7	6	7	6	7	6	12	11	6	5	zone of inhibition at 1000 µg/mL [21]: 10 mm; zone of inhibition at 500 µg/mL [22]: 9 mm
COC(=O)/C=C1/C(=O)NC(=S)N1/N=C/c1c[nH]nc1-c1ccc(C)cc1	5	4	4	3	9	8	6	5	6	5	4	3	4	3	4	3	6	5	10	9	zone of inhibition at 1000 µg/mL [21]: 10 mm; zone of inhibition at 500 µg/mL [22]: 9 mm
CSc1ccc(-c2n[nH]cc2-c2nc(-c3ccccc3)c(-c3ccccc3)[nH]2)cc1	7	6	4	3	5	4	4	3	4	3	5	4	10	9	6	5	5	4	10	9	zone of inhibition at 1000 µg/mL [21]: 12 mm; zone of inhibition at 500 µg/mL [22]: 11 mm
COC(=O)/C=C1/C(=O)NC(=S)N1/N=C/c1c[nH]nc1-c1cc(Cl)sc1Cl	9	8	7	6	8	7	10	9	12	11	9	8	6	5	6	5	10	9	6	5	zone of inhibition at 1000 µg/mL [21]: 13 mm; zone of inhibition at 500 µg/mL [22]: 12 mm
Clc1ccc(-c2n[nH]cc2-c2nc(-c3ccccc3)c(-c3ccccc3)[nH]2)c(Cl)c1	10	9	6	5	6	5	3	2	6	5	4	3	12	11	4	3	8	7	9	7	zone of inhibition at 1000 µg/mL [21]: 10 mm; zone of inhibition at 500 µg/mL [22]: 8 mm
c1ccc(-c2ccc(-c3n[nH]cc3-c3nc(-c4ccccc4)c(-c4ccccc4)[nH]3)cc2)cc1	3	2	2	1	3	2	4	3	2	1	4	3	9	8	5	4	9	7	10	9	zone of inhibition at 1000 µg/mL [21]: 9 mm; zone of inhibition at 500 µg/mL [22]: 8 mm
Cc1ccc(-c2n[nH]cc2-c2nc(-c3ccccc3)c(-c3ccccc3)[nH]2)cc1	14	8	7	6	8	7	6	5	6	5	6	4	10	9	3	2	10	9	10	9	zone of inhibition at 1000 µg/mL [21]: 12 mm; zone of inhibition at 500 µg/mL [22]: 11 mm
OC(Cn1cncn1)(Cn1cncn1)c1ccc(F)cc1F [FLUCONAZOLE]													22	21	15	14	22	21	20	18	zone of inhibition at 1000 µg/mL [21]: 24 mm; zone of inhibition at 500 µg/mL [22]: 22 mm
CN[C@@H]1[C@H](O[C@H]2[C@H](O[C@H]3[C@H](O)[C@@H](O)[C@H](N=C(N)N)[C@@H](O)[C@@H]3N=C(N)N)O[C@@H](C)[C@]2(O)C=O)O[C@@H](CO)[C@H](O)[C@H]1O [STREPTOMYCIN]	16	10	15	10	21	11	18	17	17	16	13	9									
